Columns and labels:
[1] = target: Fibroblast growth factor receptor 2 (Homo sapiens) (UniProt P21802); assay: Competitive binding affinity to FGFR2 (unknown origin) at 10 uM in presence of ATP relative to control
Outline: (§1)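 In vitro ATP-site competition binding assay, part of profiling against a diverse panel of 128 kinases. Each compound was tested at a single concentration of 10 µM. Kinome selectivity was summarized as S15 selectivity scores.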

[2] = target: Cyclin-dependent kinase 16 (Homo sapiens) (UniProt Q00536); assay: Competitive binding affinity to PCTK1 (unknown origin) at 10 uM in presence of ATP relative to control
Chain of Cyclin-dependent kinase 16 (Homo sapiens) (Q00536 whole entry): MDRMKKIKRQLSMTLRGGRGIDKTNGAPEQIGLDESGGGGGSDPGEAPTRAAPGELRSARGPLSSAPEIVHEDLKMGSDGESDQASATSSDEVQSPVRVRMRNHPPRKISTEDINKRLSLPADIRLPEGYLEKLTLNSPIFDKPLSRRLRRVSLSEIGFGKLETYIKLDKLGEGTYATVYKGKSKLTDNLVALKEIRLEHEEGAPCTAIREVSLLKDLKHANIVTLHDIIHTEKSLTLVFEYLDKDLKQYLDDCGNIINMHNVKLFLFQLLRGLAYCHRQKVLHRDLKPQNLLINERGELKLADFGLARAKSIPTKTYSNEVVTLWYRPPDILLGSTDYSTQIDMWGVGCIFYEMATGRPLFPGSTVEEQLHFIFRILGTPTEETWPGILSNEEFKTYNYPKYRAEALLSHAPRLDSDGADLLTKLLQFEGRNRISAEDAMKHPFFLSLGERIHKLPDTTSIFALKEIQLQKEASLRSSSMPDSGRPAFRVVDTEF
Outline: (§2)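 In vitro ATP-site competition binding assay across a diverse panel of 128 kinases, with compound tested at a single concentration. Kinase selectivity scores (S15) were calculated from the panel profiles.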

[3] = target: Protein-tyrosine kinase 6 (Homo sapiens) (UniProt Q13882); assay: Competitive binding affinity to PTK6 (unknown origin) at 10 uM in presence of ATP relative to control; outline: as §2
Chain of Protein-tyrosine kinase 6 (Homo sapiens) (Q13882 whole entry, looked up): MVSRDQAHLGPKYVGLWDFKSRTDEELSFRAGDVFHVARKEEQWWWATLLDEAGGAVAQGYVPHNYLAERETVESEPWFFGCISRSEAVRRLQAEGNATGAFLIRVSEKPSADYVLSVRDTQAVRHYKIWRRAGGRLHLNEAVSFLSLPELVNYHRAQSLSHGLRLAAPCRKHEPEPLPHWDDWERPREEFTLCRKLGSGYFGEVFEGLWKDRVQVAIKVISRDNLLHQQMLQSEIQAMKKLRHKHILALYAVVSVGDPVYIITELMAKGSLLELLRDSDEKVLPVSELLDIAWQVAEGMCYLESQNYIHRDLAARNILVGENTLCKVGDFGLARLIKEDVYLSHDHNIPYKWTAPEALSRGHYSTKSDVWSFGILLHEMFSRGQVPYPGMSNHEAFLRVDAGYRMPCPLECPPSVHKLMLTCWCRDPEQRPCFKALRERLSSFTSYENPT

[4] = target: T1, Ephrin type-B receptor 4 (Homo sapiens) (UniProt P54760); assay: Competitive binding affinity to EPHB4 (unknown origin) at 10 uM in presence of ATP relative to control; outline: as §1
T1 sequence (whole entry): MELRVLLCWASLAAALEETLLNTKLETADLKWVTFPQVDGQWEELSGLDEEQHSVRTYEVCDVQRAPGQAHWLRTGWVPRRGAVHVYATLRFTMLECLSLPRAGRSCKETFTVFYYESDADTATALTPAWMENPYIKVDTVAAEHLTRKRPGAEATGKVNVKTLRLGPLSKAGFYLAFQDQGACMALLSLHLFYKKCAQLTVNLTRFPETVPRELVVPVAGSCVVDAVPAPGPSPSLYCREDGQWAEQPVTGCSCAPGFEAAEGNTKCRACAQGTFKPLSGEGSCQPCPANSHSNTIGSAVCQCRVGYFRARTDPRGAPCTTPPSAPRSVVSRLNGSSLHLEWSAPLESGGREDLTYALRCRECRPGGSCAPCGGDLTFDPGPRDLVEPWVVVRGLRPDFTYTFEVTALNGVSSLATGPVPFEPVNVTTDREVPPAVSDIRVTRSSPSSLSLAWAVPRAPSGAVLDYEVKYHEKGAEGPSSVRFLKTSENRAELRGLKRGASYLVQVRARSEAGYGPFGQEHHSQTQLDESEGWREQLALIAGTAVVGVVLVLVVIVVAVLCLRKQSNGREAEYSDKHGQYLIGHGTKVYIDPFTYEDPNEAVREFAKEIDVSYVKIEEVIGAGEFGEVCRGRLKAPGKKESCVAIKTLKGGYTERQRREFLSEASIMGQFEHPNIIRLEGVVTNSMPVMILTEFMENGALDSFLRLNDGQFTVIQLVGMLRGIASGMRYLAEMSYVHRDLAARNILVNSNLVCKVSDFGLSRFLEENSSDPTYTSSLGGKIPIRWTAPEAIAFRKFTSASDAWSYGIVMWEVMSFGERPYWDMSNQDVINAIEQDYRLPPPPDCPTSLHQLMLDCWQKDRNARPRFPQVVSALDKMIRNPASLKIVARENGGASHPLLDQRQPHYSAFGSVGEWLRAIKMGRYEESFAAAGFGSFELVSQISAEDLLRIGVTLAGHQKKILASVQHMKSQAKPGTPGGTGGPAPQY

[5] = target: Mitogen-activated protein kinase 14 (Homo sapiens, UniProt Q16539); assay: Competitive binding affinity to p38-alpha (unknown origin) at 10 uM in presence of ATP relative to control; outline: as §2
Chain of Mitogen-activated protein kinase 14 (Q16539 whole entry): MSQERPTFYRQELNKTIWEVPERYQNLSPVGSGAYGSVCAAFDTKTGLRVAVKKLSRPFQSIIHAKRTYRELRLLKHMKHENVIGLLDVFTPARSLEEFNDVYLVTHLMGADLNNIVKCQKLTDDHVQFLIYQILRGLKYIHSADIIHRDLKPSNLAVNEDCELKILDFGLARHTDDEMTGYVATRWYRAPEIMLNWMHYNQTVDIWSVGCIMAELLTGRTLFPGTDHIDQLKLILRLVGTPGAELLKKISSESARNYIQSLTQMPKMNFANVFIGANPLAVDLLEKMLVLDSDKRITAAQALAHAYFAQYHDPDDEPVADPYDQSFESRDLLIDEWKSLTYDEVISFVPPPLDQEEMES

[6] = target: Tyrosine-protein kinase CSK (Homo sapiens) (UniProt P41240); assay: Competitive binding affinity to CSK (unknown origin) at 10 uM in presence of ATP relative to control
Chain of Tyrosine-protein kinase CSK (Homo sapiens) (P41240 2-450 limits assumed): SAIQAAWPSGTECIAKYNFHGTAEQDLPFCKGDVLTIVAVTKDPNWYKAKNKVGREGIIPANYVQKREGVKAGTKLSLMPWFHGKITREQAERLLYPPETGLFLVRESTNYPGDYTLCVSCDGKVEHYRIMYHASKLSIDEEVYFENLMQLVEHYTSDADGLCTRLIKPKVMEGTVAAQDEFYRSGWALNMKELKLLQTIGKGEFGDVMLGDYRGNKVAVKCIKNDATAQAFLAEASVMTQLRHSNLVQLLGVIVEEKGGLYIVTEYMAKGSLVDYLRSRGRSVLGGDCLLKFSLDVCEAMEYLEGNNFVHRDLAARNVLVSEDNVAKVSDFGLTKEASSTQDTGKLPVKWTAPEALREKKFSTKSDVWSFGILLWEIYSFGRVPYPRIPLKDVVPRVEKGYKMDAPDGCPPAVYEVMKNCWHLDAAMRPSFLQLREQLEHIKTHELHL

[7] = target: T2, Serine/threonine-protein kinase PLK4 (Homo sapiens) (UniProt O00444); assay: Competitive binding affinity to PLK4 (unknown origin) at 10 uM in presence of ATP relative to control; outline: as §2
T2 sequence (whole entry): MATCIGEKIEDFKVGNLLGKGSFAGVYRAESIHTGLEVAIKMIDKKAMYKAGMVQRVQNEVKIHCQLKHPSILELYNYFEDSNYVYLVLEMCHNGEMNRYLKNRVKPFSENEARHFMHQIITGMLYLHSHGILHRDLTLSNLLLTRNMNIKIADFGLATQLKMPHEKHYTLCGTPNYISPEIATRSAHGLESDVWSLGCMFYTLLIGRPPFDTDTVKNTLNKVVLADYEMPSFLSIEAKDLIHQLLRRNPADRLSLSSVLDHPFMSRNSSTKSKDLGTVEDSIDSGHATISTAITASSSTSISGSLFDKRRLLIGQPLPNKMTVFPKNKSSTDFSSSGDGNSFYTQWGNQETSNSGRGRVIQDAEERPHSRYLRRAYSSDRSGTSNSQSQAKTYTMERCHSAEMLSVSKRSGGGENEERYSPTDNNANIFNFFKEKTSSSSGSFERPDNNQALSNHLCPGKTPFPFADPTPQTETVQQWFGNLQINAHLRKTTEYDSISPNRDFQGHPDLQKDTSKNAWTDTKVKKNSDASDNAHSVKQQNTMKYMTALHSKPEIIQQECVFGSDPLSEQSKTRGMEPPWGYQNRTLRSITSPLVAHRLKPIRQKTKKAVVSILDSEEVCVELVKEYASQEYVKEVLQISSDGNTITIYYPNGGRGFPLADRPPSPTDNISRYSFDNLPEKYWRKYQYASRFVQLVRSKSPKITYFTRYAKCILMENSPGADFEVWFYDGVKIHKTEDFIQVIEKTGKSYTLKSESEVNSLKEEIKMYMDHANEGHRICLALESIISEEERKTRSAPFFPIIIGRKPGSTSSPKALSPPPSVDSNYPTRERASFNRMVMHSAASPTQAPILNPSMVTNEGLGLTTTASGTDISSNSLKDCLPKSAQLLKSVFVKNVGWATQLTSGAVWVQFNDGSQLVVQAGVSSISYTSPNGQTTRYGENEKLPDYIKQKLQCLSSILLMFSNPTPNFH

[8] = target: Vascular endothelial growth factor receptor 3 (Homo sapiens) (UniProt P35916); assay: Competitive binding affinity to FLT4 (unknown origin) at 10 uM in presence of ATP relative to control; outline: as §1
[9] = target: Mast/stem cell growth factor receptor Kit (Homo sapiens) (UniProt P10721); assay: Competitive binding affinity to KIT (unknown origin) at 10 uM in presence of ATP relative to control; outline: as §1
Chain of Mast/stem cell growth factor receptor Kit (Homo sapiens) (P10721 whole entry): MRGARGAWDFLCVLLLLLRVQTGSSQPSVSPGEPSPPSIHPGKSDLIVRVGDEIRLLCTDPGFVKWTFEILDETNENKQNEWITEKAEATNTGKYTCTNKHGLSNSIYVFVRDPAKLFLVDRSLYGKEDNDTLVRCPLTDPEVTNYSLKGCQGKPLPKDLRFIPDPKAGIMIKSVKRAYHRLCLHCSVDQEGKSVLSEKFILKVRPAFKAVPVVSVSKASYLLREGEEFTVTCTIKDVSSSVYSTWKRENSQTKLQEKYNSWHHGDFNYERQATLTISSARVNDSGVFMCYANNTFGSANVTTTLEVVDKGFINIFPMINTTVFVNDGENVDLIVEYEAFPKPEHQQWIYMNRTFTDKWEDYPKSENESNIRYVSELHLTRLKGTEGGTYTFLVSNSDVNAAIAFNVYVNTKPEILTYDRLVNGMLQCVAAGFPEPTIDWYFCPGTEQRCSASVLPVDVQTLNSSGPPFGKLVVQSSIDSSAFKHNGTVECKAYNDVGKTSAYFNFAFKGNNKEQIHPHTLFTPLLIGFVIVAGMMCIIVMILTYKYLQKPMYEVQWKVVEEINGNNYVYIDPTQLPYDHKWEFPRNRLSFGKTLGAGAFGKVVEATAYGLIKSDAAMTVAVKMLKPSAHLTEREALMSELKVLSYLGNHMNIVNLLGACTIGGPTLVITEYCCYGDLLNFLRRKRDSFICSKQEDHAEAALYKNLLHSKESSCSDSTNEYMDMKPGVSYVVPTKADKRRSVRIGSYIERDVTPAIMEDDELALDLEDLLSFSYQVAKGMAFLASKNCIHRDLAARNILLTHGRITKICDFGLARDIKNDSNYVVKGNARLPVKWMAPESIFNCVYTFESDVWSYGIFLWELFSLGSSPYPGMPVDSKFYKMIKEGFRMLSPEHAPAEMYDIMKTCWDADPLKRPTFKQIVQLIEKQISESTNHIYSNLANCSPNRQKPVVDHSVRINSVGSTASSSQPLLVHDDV

[10] = target: Tyrosine-protein kinase Fgr (Homo sapiens) (UniProt P09769); assay: Competitive binding affinity to FGR (unknown origin) at 10 uM in presence of ATP relative to control; outline: as §1
Chain of Tyrosine-protein kinase Fgr (Homo sapiens) (P09769 2-529 limits assumed): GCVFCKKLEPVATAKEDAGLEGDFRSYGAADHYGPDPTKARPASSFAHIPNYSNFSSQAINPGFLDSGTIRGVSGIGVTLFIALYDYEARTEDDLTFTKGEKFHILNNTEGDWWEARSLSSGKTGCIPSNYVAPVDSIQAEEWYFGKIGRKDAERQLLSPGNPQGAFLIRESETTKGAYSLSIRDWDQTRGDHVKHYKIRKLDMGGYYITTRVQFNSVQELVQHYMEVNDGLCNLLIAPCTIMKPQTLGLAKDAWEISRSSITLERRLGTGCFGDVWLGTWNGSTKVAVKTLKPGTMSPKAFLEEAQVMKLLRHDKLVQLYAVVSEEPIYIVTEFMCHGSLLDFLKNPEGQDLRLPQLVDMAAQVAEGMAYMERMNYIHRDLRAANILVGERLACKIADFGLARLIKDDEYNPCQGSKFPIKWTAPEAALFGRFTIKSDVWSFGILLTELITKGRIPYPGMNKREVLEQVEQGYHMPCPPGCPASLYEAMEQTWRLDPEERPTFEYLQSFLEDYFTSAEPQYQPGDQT

[11] = target: Cyclin-dependent kinase 5 (Homo sapiens) (UniProt Q00535); assay: Competitive binding affinity to CDK5 (unknown origin) at 10 uM in presence of ATP relative to control
Chain of Cyclin-dependent kinase 5 (Homo sapiens) (Q00535 whole entry, looked up): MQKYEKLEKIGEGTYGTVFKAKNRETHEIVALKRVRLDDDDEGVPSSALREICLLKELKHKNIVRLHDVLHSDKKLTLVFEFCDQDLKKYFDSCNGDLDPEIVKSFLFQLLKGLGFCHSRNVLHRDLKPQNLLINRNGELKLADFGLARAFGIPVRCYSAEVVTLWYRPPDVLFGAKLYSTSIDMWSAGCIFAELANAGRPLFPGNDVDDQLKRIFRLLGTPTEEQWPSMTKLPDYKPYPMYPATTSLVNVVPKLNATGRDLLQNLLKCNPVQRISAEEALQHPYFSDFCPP

[12] = target: Tyrosine-protein kinase Blk (Homo sapiens) (UniProt P51451); assay: Competitive binding affinity to BLK (unknown origin) at 10 uM in presence of ATP relative to control
Chain of Tyrosine-protein kinase Blk (Homo sapiens) (P51451 2-505 limits assumed): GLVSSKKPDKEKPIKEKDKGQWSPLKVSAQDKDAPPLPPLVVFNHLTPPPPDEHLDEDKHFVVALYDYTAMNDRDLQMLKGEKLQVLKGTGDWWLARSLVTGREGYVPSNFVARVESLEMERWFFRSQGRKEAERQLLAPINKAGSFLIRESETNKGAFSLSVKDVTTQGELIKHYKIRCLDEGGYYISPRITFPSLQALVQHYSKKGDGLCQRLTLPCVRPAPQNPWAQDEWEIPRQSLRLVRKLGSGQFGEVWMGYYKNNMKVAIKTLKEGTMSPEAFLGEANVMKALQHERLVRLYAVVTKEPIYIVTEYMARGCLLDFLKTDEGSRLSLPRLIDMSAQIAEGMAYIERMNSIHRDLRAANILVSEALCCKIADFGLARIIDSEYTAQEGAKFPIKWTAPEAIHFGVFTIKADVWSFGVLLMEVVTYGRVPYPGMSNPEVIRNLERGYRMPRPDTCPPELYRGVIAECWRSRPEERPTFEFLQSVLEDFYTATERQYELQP

[13] = target: Mitogen-activated protein kinase 8 (Homo sapiens, UniProt P45983)

Chain of Fibroblast growth factor receptor 2 (Homo sapiens) (P21802 22-821 limits assumed): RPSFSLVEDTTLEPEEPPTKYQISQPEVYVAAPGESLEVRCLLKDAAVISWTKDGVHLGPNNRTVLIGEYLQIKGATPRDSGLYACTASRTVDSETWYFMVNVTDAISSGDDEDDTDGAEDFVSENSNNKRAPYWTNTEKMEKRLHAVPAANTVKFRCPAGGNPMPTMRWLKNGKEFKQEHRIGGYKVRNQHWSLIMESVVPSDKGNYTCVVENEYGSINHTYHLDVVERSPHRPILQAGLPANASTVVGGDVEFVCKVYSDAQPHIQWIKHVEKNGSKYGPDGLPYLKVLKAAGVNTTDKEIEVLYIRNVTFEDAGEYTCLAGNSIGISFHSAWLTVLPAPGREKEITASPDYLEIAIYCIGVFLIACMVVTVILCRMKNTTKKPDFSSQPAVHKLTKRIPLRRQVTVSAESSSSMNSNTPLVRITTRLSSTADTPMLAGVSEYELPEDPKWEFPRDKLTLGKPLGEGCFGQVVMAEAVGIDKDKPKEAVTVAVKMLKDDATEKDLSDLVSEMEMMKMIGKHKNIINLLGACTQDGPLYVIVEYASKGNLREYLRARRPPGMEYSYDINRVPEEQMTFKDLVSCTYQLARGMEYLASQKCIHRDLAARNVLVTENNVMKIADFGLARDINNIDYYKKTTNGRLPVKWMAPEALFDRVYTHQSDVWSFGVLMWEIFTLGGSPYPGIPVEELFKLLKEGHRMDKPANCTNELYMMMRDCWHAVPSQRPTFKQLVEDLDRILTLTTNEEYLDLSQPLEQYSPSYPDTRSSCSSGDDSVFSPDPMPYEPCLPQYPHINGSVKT

O[C@H]1CC[C@H](Nc2nccc(-n3nnc4ccccc43)n2)CC1
inhibition [1]: < 50% | inhibition [2]: 100% | inhibition [3]: < 50% | inhibition [4]: < 50% | inhibition [5]: < 50% | inhibition [6]: < 50% | inhibition [7]: < 50% | inhibition [8]: < 50% | inhibition [9]: 86% | inhibition [10]: 75% | inhibition [11]: 74% | inhibition [12]: 88% | IC50 [13]: 29 nM

N[C@H]1CC[C@H](Nc2nccc(-n3nnc4ccccc43)n2)CC1
inhibition [1]: < 50% | inhibition [2]: 100% | inhibition [3]: < 50% | inhibition [4]: < 50% | inhibition [5]: < 50% | inhibition [6]: < 50% | inhibition [7]: < 50% | inhibition [8]: < 50% | inhibition [9]: 72% | inhibition [10]: 80% | inhibition [11]: 90% | inhibition [12]: 99% | IC50 [13]: 74 nM

O=C([C@H]1CC[C@H](Nc2nccc(-n3nnc4ccccc43)n2)CC1)N1CCOCC1
inhibition [1]: < 50% | inhibition [2]: 91% | inhibition [3]: < 50% | inhibition [4]: < 50% | inhibition [5]: < 50% | inhibition [6]: < 50% | inhibition [7]: 71% | inhibition [8]: < 50% | inhibition [9]: 67% | inhibition [10]: 82% | inhibition [11]: < 50% | inhibition [12]: 93% | IC50 [13]: 63 nM

CS(=O)(=O)CCCOc1cccc2c1ccn2-c1ccnc(N[C@H]2CC[C@H](C(=O)N3CCC(O)CC3)CC2)n1
inhibition [5]: > 85% | IC50 [13]: 16 nM

O[C@H]1CC[C@H](Nc2nccc(-n3ncc4ccccc43)n2)CC1
inhibition [1]: < 50% | inhibition [2]: 99% | inhibition [3]: < 50% | inhibition [4]: < 50% | inhibition [5]: < 50% | inhibition [6]: < 50% | inhibition [7]: 63% | inhibition [8]: < 50% | inhibition [9]: 91% | inhibition [10]: < 50% | inhibition [11]: < 50% | inhibition [12]: < 50% | IC50 [13]: 55 nM

O[C@H]1CC[C@H](Nc2nccc(-c3n[nH]c4ccccc34)n2)CC1
inhibition [1]: < 50% | inhibition [2]: 100% | inhibition [3]: 78% | inhibition [4]: 100% | inhibition [5]: < 50% | inhibition [6]: < 50% | inhibition [7]: 100% | inhibition [8]: 87% | inhibition [9]: 98% | inhibition [10]: 80% | inhibition [11]: 95% | inhibition [12]: 92% | IC50 [13]: 250 nM

O[C@H]1CC[C@H](Nc2nccc(-n3ccc4ccccc43)n2)CC1
inhibition [1]: < 50% | inhibition [2]: 99% | inhibition [3]: < 50% | inhibition [4]: < 50% | inhibition [5]: < 50% | inhibition [6]: < 50% | inhibition [7]: < 50% | inhibition [8]: < 50% | inhibition [9]: 72% | inhibition [10]: < 50% | inhibition [11]: < 50% | inhibition [12]: < 50% | IC50 [13]: 65 nM

From ChEMBL document CHEMBL2424622, “Development of amino-pyrimidine inhibitors of c-Jun N-terminal kinase (JNK): kinase profiling guided optimization of a 1,2,3-benzotriazole lead” (Bioorg Med Chem Lett, 2013)
